Here are results for three molecules from paper PMC12799544 (Molecular Pharmacology, 2025).

Data set [1] deals with RyR2 (Mus musculus, UniProt E9Q401). The data set is described as follows: Ca spark assay in permeabilized ventricular cardiomyocytes. To be noted: for Concentration dependence of Ca spark frequency: increasing concentrations. It counts as cell-based, C57BL/6J mice. The method in brief: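 Mouse ventricular myocytes (C57BL/6J, 12–18 weeks, both sexes) attached 10 min on laminin at room temperature, saponin-permeabilized (40 μg/mL, 40 s), then bathed 15 min in pH 7.2 internal solution (5 mM MgATP, 0.5 mM EGTA, 0.12 mM CaCl2, Fluo-4) with 0.1% DMSO or test compound. Confocal x-t sparks in brick-shaped cells; caffeine used as reference activator. Hierarchical mixed-effects statistics; 4-parameter concentration-response fit.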

Data set [2] concerns the target T1, RyR2 (Sus scrofa, UniProt A0A5G2R1W3). Nature of the data set: RyR2 single-channel recording in artificial lipid bilayers. It counts as biochemical, porcine. In a few lines: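 Porcine cardiac SR vesicles were fused into PE:PS:PC (5:3:2) bilayers with symmetric 250 mM Cs+ and TES pH 7.4. The cis side held 0.1 μM free Ca (CaCl2/BAPTA) plus 2 mM ATP, at 23 ± 2 °C and +40 mV. Compound (0.01–10 or 1–100 μM) was added cis with DMSO <0.1%. Po came from 30–60 s at a 50% threshold, relative to vehicle on the same channel. Dwell times were fitted with 2 exponentials; 4-parameter fit.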

The target in data set [3] is T2, RyR1 (Sus scrofa, UniProt P16960). Nature of the data set: RyR1 single-channel recording in artificial lipid bilayers. It counts as biochemical, porcine. The method in brief:
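Porcine longissimus dorsi SR vesicles were fused into PE:PS:PC (5:3:2) bilayers with symmetric 250 mM Cs+ and TES pH 7.4. The cis side held 0.1 μM free Ca (CaCl2/BAPTA) plus 2 mM ATP, at 23 ± 2 °C. Compound was added cis by aliquot or local perfusion, DMSO <0.1%. Po came from 30–60 s recordings, 50% amplitude threshold, 1 kHz filter. Nonlinear 4-parameter concentration-response fit.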

The target of data set [4] is T1, RyR2. Nature of the data set: [3H]-ryanodine ligand binding assay, cardiac SR membrane. Also on record: species or system porcine. In a few lines: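 Porcine cardiac SR (3 mg/mL) was incubated 3 h at 37 °C with 7.5 nM [3H]-ryanodine and compound in 20 mM PIPES pH 7.0, 150 mM KCl, 5 mM ATP, 0.1 μM calmodulin and 0.1 μM free Ca (1 mM EGTA). Nonspecific binding used 15 μM cold ryanodine; maximal binding used 5 mM AMP-PNP plus 20 mM caffeine. Bound label was counted by filtration and scintillation, normalized to vehicle; 4-parameter fit.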

In data set [5] the target is T2, RyR1. The data set is described as follows: [3H]-ryanodine ligand binding assay, skeletal SR membrane. More on the design: species or system porcine. In a few lines:
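Porcine skeletal SR (1 mg/mL) was incubated 3 h at 37 °C with 10 nM [3H]-ryanodine and compound in 20 mM PIPES pH 7.0, 150 mM KCl, 5 mM ATP, 0.1 μM calmodulin and 0.1 μM free Ca (1 mM EGTA). Nonspecific binding used 15 μM cold ryanodine; maximal binding used 5 mM AMP-PNP plus 20 mM caffeine. Bound label was counted by filtration and scintillation, normalized to vehicle; 4-parameter fit.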

The nature of data set [6]: Caco-2 bidirectional permeability assay. To be noted: human, Caco-2, pH 7.4. It counts as in vitro ADME, human. In a few lines: (§1)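 Caco-2 monolayers (passages 55–65) grown 21 days on 0.4 μm Transwell inserts and used only above 1000 Ω·cm2 TEER. Compound at 10 μM in HBSS (<1% DMSO) was dosed apically or basally. Samples at 0 and 2 h were analyzed by LC-MS for Papp, efflux ratio and recovery. Integrity was checked afterwards by lucifer yellow flux (≤0.5%).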
(Caco-2 monolayers are a common model of the intestinal barrier.)

The next data set has as its system Caco-2 cell monolayer. Nature of the data set: Caco-2 bidirectional permeability assay. To be noted: recovery. It counts as in vitro ADME, human. The method in brief: as §1
Data set [7] in a line: Parallel artificial membrane permeability assay. It counts as in vitro ADME. In a few lines: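 Donor compound at 500 μM in PBS pH 7.4 with TPGS, across hydrophobic membranes pretreated with 1% lecithin in n-dodecane, into PBS acceptor. Incubated 14–18 h at room temperature in a humidified chamber. Donor and acceptor were quantified by LC-MS; Papp, percent recovery and percent diffusion came from ratio formulas.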

Data set [8] has as its system RyR2. To be noted: cited from earlier work.

Molecules are shown by their SMILES. Where “and” joins values, the source holds several entries; their conditions need not be identical. Equal entries are not always repeated.

T1 sequence (A0A5G2R1W3 20-4900): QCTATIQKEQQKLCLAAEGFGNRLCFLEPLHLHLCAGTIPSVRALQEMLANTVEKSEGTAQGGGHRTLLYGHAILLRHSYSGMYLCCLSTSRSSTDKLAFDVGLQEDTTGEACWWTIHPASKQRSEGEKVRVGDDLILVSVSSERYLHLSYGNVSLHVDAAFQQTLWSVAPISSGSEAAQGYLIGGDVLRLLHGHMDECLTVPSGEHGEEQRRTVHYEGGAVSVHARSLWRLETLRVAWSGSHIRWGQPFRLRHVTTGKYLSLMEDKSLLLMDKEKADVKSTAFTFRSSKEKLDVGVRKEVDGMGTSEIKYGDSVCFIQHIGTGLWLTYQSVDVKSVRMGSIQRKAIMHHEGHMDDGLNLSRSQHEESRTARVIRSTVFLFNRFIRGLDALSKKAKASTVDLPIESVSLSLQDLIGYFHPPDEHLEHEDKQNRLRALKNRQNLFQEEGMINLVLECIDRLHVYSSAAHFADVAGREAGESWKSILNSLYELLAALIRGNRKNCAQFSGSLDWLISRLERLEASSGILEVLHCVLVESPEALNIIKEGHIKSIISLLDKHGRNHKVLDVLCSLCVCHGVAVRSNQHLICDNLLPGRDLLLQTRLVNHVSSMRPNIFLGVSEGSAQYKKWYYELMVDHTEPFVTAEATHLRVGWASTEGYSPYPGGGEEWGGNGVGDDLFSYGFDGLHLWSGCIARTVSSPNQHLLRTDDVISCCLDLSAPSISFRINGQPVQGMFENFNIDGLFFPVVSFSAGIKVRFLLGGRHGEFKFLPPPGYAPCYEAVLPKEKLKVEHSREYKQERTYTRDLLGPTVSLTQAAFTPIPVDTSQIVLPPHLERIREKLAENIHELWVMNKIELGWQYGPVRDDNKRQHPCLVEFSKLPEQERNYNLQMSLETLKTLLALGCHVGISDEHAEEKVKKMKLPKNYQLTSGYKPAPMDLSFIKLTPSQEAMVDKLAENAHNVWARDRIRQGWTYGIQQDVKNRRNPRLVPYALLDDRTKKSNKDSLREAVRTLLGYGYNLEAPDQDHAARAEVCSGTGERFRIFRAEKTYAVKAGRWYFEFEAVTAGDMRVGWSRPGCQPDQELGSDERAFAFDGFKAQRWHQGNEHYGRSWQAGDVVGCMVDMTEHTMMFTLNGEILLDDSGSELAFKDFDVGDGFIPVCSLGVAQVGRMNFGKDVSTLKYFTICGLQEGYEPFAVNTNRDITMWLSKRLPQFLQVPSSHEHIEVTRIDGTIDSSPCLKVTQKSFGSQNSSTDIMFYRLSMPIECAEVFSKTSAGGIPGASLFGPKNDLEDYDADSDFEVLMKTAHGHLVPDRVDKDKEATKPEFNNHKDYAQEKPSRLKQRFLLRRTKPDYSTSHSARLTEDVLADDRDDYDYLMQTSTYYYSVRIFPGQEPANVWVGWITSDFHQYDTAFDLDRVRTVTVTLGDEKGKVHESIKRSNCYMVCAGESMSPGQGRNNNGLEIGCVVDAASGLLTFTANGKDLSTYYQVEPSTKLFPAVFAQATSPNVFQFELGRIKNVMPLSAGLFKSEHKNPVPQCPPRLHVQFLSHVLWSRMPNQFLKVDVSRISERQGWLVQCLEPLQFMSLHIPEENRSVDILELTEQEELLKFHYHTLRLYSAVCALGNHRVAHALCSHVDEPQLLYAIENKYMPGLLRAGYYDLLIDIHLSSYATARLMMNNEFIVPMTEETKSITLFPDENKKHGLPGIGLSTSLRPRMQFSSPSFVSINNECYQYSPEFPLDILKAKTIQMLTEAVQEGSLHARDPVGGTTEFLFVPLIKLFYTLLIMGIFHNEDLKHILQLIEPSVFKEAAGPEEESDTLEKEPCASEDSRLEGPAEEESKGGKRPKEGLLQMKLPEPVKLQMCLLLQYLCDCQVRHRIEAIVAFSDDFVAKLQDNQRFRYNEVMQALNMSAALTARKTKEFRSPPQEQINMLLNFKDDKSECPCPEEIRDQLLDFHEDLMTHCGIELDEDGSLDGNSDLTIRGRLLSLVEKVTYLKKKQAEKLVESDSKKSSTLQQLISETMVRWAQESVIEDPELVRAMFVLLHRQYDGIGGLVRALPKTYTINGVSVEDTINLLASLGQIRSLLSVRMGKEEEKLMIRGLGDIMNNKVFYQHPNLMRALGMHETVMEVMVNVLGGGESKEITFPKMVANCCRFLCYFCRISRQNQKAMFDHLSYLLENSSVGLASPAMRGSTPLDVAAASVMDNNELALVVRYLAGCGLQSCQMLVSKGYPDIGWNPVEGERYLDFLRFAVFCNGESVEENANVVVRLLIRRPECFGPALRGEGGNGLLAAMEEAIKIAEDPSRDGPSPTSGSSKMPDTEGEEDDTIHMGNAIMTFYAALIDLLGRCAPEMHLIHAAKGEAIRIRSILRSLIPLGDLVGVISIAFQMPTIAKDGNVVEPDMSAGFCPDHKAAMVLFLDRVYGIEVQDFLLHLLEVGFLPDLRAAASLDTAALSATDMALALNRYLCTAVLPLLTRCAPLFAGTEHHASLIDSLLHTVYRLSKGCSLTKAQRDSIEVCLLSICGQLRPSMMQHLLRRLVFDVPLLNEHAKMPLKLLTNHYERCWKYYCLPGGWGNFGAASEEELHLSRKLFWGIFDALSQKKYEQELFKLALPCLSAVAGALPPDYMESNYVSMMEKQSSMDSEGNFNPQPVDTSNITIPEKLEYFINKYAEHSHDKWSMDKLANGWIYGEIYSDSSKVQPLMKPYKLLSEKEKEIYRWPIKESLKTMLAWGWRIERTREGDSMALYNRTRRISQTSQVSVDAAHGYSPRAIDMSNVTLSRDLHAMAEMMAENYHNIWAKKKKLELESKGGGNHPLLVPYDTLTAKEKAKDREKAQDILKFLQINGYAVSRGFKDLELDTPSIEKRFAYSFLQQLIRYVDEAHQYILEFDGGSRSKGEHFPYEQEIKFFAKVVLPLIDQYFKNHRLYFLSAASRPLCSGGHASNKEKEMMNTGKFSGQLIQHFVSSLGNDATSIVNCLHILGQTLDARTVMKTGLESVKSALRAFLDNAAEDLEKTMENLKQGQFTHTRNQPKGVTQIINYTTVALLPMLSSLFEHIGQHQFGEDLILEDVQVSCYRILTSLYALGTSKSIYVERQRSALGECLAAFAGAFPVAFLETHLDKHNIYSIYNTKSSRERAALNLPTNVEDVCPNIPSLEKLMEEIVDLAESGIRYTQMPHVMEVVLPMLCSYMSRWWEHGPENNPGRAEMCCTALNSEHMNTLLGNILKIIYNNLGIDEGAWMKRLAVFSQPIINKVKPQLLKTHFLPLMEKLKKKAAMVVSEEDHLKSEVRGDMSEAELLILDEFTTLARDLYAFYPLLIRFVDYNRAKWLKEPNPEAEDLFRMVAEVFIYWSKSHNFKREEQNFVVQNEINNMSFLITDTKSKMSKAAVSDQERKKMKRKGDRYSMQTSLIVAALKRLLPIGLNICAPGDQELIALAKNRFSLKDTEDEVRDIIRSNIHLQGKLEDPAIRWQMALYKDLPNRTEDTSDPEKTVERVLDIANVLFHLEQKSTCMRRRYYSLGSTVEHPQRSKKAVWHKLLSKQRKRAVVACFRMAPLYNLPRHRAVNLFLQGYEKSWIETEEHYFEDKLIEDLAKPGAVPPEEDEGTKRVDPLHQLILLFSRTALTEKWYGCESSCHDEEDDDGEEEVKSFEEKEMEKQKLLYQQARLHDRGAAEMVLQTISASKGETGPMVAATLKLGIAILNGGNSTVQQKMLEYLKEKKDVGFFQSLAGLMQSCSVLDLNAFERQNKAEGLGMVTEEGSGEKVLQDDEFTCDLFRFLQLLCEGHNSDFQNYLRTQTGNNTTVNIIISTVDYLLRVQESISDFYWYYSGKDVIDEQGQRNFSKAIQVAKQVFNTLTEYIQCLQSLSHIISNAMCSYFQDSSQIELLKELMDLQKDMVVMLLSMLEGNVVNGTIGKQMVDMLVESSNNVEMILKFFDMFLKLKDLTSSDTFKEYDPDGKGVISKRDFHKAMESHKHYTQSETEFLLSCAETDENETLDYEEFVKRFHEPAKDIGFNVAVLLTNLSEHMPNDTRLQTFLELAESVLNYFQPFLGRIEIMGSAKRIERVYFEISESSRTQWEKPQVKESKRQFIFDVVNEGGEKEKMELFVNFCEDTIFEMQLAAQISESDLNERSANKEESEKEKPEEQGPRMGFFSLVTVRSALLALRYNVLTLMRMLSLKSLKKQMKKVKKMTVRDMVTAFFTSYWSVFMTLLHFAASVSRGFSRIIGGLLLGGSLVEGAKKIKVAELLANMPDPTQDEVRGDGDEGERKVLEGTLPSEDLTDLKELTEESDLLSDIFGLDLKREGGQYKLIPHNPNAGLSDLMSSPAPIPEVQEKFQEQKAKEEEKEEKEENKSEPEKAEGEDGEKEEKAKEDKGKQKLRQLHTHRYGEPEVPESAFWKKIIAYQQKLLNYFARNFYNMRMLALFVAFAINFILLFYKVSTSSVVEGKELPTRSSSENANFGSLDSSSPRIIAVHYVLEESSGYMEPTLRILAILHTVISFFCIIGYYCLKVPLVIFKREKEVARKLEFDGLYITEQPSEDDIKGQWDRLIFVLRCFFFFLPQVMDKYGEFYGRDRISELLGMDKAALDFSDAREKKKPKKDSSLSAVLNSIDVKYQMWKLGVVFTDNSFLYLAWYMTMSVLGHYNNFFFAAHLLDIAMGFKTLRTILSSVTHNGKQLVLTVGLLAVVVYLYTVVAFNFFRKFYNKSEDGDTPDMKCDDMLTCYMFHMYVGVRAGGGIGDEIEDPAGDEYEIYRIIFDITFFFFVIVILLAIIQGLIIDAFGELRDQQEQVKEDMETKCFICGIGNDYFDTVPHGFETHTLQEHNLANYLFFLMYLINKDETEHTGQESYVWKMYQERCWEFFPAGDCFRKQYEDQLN

`Cn1c(=O)c2c(ncn2C)n(C)c1=O` [caffeine, reference compound]: the “Ca spark duration with caffeine” value on RyR2 [1] (1 mM caffeine) is “many long-lasting sparks”. Further, the “Concentration dependence of Ca spark frequency” value at RyR2 [1] is given as “dose-dependent response”.

`CCCCC[C@@H]1OC(=O)[C@@H](C)N(C)C(=O)[C@H](CCCCC)OC(=O)[C@@H](C)N(C)C(=O)[C@H](CC(=O)O)OC(=O)[C@@H](C)N(C)C(=O)[C@H](CCCCC)OC(=O)[C@@H](C)N(C)C1=O` [activert, 2-((2S,5R,8S,11R,14S,17R,20S,23R)-4,5,10,11,16,17,22,23-Octamethyl-3,6,9,12,15,18,21,24-octaoxo-8,14,20-tripentyl-1,7,13,19-tetraoxa-4,10,16,22-tetraazacyclotetracosan-2-yl)acetic acid] gave an IC50 on RyR2 [2] of around 32.2 µM. Besides, the EC50 on RyR2 [2] (EC50, activation of RyR2 single-channel Po, pCa 7, 2 mM ATP, +40 mV, 95% CI 1.4–63.1 μM) was ~30 µM and ~32.2 µM. On RyR2 [2] (activert ≥50 μM versus vehicle), the Mean closed duration entry is listed as “decreased” and the Mean open duration entry is reported as “without altering”. Also, the “Potency on RyR2 compared with ent-verticilide (fold less potent)” value on RyR2 [2] (compared with ent-verticilide) is recorded as around 100 fold. The Emax on RyR2 [2] (read-out: Emax, partial activation of RyR2 single-channel Po) was around 34%. This molecule returned an EC50 at RyR1 [3] of around 10.5 µM. Besides, the Emax at RyR1 [3] (read-out: Emax, increase of RyR1 single-channel Po) is around 14.4%. This molecule showed an EC50 at RyR2 [4] of around 46 µM. Moreover, the maximum response (Emax) on RyR2 [4] (read-out: Emax, increase of [3H]-ryanodine binding to RyR2 normalized to vehicle) is around 29%. At RyR1 [5], the EC50 is around 9 µM. Moreover, on RyR1 [5] (read-out: Emax, increase of [3H]-ryanodine binding to RyR1 normalized to vehicle), the Emax was around 17%. Further, at RyR2 [1] (25 μM), the “Average duration of the Ca spark” value was “modestly increased”, the “Overall RyR2-mediated SR Ca leak” value is reported as “elevated”, the “Reduction of SR Ca load (amplitude of caffeine-induced Ca transient)” value is on record as around 10% and the “Size (amplitude or width) of the average Ca spark” value was “without changes”. Further, on RyR2 [1] (25 μM, 15 min, permeabilized cardiomyocytes), the “Ca spark frequency versus vehicle” value is on record as “increase”. In addition, the “Distribution of Ca spark duration compared with DMSO control” value at RyR2 [1] (100 μM activert) is recorded as “prolonged”. Besides, the “Concentration dependence of Ca spark frequency” value at RyR2 [1] was “dose-dependent increase”. In addition, in [6], the Papp A→B at 2 h, 10 µM stood at 0.4 ×10⁻⁶ cm/s; the Papp B→A at 2 h, 10 µM worked out at 1.1 ×10⁻⁶ cm/s; the apparent permeability coefficient (Papp) at 2 h, 10 µM is below 1 ×10⁻⁶ cm/s; the efflux ratio at 2 h, 10 µM stood at 2.73. Also, in the data set with Caco-2 cell monolayer (apical-to-basal), the “%R (A-B)” value is 101%. For the same molecule, the “%R (B-A)” value in the data set on Caco-2 cell monolayer (basal-to-apical) came to 80%. The “% Diffusion” value in data set [7] (PAMPA) came to 7%. Also, the “%R” value in data set [7] (PAMPA recovery) is given as 92%. The molecule also came in with a Papp at 500 µM in [7] (PAMPA, pH 7.4, Permeability (experimental permeability rate)) below 2 ×10⁻⁶ cm/s.

Turning to `O=C1CN(/N=C/c2ccc(-c3ccc([N+](=O)[O-])cc3)o2)C(O)=N1` [dantrolene], the “Maximal inhibition of RyR2” value with RyR2 [8] is given as around 50%.

The term IC50 denotes the midpoint of a concentration-inhibition curve. Higher therefore signals weaker potency. A word on the EC50: it is the concentration giving half of the maximal effect. The term Emax denotes the greatest response seen or fitted, relative to the assay's reference. As a reminder, the Papp A→B is how fast a substance crosses the layer from the apical side. The low end stands for slow passage, the high end for fast passage. The Papp B→A is the apparent permeability from the basolateral to the apical side of a cell layer. As a reminder, the Papp is a coefficient for how fast a substance crosses the barrier. What is called efflux ratio is the permeability from basolateral to apical divided by that in the opposite direction, in the common usage.
